In series [1] the test system is Mycobacterium tuberculosis. The series is described as follows: Antimycobacterial activity against wild type Mycobacterium tuberculosis H37Rv incubated for 14 days by broth microdilution assay. The note with it: 336 h. The format is functional.
In series [2] the test system is Pseudomonas aeruginosa. The series is described as follows: Antibacterial activity against Pseudomonas aeruginosa ATCC 27853 after 24 hrs by spectrophotometric analysis. The format is functional. The note with it: ATCC 27853, 24 h. The procedure, abridged:
(§1)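 Log-phase culture in Mueller Hinton broth at 37 °C with shaking for 3-4 h, pelleted, adjusted at 600 nm in 10 mM phosphate buffer pH 7. Final inoculum approx. 5 × 10^5 CFU/mL. Twofold serial dilutions, final 100 to 0.2 µg/mL. Aerobic incubation 24 h at 37 °C. MIC is the lowest concentration with no visible growth, also read by resazurin (no blue-to-pink change).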

Series [3] is described as follows: Intrinsic clearance in human liver microsomes at 1 uM by HPLC-MS/MS analysis. The format is ADME, microsome. The note with it: read-out: CLH. In short, it runs like this: (§2)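 Compound at 1 µM incubated 60 min at 37 °C with pooled HLM (1 mg protein/mL) and an NADPH-regenerating system in 100 mM PBS pH 7.4, after 5 min preheating. Sampled at 0, 15, 30, 60 min, quenched with two volumes of acetonitrile, centrifuged, and supernatant analysed by HPLC-MS/MS. CLint = (0.693/t1/2) × (mL incubation/mg microsomes) × 45 mg/g liver × 20 g liver/kg.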

Series [4] is described as follows: Half life in human liver microsomes at 1 uM by HPLC-MS/MS analysis. The class given is ADME, microsome. The procedure, abridged:
as §2

Series [5] relates to Mycobacterium tuberculosis. The series is described as follows: Antimycobacterial activity against nonreplicating Mycobacterium tuberculosis H37Rv ATCC 27924 incubated for 5 days under hypoxic condition followed by 2 days incubation under normal atmosphere by MTT dye based broth microdilution assay. The format is functional. The procedure, abridged: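 Mtb H37Rv ATCC27924 adapted to hypoxia: grown in 8 mL MB7H9, tubes tightly capped and sealed, standing at 37 °C for 8 weeks; methylene blue (final 1.5 µg/mL) monitored O2 depletion. Cells exposed to varying compound concentrations 5 days at 37 °C in anaerobic jar (indicator strip), then 2 days normal atmosphere recovery; MTT to final 2.5%, overnight at room temperature; MIC = lowest concentration with no colour change; triplicate.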

Series [6] in a line: Cytotoxicity against human MDM cells assessed as reduction in cell viability after 3 days by AlamarBlue assay. The format is cell-based. The note with it: 72 h. In short, it runs like this: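 Macrophages came from healthy donors' PBMC (Ficoll gradient), differentiated 7 days in RPMI-1640/10% FCS with 20 ng/mL M-CSF at 37 °C, 5% CO2. 5 × 10^4 cells/well exposed to compounds for 3 days. Viability by AlamarBlue fluorescence (ex 540/35, em 590/20). IC50 taken as the highest concentration leaving 50% of cells viable relative to control.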

For series [7], the system named is Escherichia coli. The series is described as follows: Antibacterial activity against Escherichia coli ATCC 25922 after 24 hrs by spectrophotometric analysis. The note with it: ATCC 25922, 24 h. The class given is functional. In short, it runs like this:
as §1

Series [8] deals with Staphylococcus aureus. The series is described as follows: Antibacterial activity against Staphylococcus aureus ATCC 25923 after 24 hrs by spectrophotometric analysis. The class given is functional. The note with it: ATCC 25923, 24 h. In short, it runs like this: as §1
The test system of series [9] is Enterococcus faecium. The series is described as follows: Antibacterial activity against Enterococcus faecium ATCC 35667 after 24 hrs by spectrophotometric analysis. The class given is functional. The note with it: ATCC 35667, 24 h. In short, it runs like this:
as §1

The subject of series [10] is Candida albicans. The series is described as follows: Antifungal activity against Candida albicans ATCC 11006 after 48 hrs by spectrophotometric analysis. The note with it: ATCC 11006, 48 h. The format is functional. In short, it runs like this:
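Broth microdilution in RPMI per CLSI M27-A3. Inoculum adjusted to 0.5 McFarland in phosphate buffer, diluted to about 10^3 CFU/mL final and used within 30 min. Compounds at final 100 to 0.2 µg/mL (twofold). Aerobic incubation 48 h at 37 °C. MIC is the lowest concentration without visible growth, also checked by resazurin colour change.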

The subject of series [11] is Mycobacterium tuberculosis. The series is described as follows: Antimycobacterial activity against wild type Mycobacterium tuberculosis H37Rv incubated for 14 days in presence of Verapamil by broth microdilution assay. The format is functional. The settings on record: 336 h.
The subject of series [12] is Mycobacterium tuberculosis. The series is described as follows: Antimycobacterial activity against wild type Mycobacterium tuberculosis H37Rv incubated for 14 days in presence of Thioridazine by broth microdilution assay. The note with it: 336 h. The class given is functional.
Series [13] relates to Mycobacterium tuberculosis H37Rv. The series is described as follows: Inhibition of efflux pump in wild type Mycobacterium tuberculosis H37Rv assessed as increase in accumulation of ethidium bromide by measuring relative final fluorescence index at 2.6 uM measured every second for 60 mins in absence of glucose by real time fluorimetric method.
Series [14] is described as follows: Selectivity index, ratio of IC50 for human MDM cells to MIC90 for Mycobacterium tuberculosis H37Rv. The settings on record: read-out: Selectivity Index. The class given is toxicity.

Values after ≈ are worked out from the molar mass of the structure shown. Some results are limits rather than exact numbers.

`Clc1cc(Cl)cc(Nc2nc(-c3ccncc3)cs2)c1` yielded an MIC90 in [1] of more than 64 µg/mL.

For the compound `CCN(CC)C(=O)c1cc(-c2csc(Nc3ccc(C)cc3)n2)on1`, the MIC90 in [1] was 16 to 32 µg/mL. On the same count and under the same terms, then `Cc1ccc(Nc2nc(-c3cc(CO)no3)cs2)cc1`, with 16 to 32 µg/mL; and `CC(=O)c1nc(Nc2ccc(C)cc2)sc1C`, with more than 64 µg/mL.

The compound `Cn1nc(C(=O)O)cc1-c1csc(Nc2cc(Cl)cc(Cl)c2)n1` returned an MIC90 in series [1] of more than 64 µg/mL. `Cc1ccc(Nc2nc(-c3cc(C(=O)Nc4ccccc4)no3)cs2)cc1`: the MIC90 in [2] is 100 µg/mL (≈ 266 µM); in series [1], 0.33 to 0.66 µM; in [5] it was 1 µg/mL (≈ 2.66 µM); in [7], 100 µg/mL (≈ 266 µM); in [8], more than 100 µg/mL; in series [9], 100 µg/mL (≈ 266 µM). Also, the MIC90 in series [10] is more than 100 µg/mL; in series [11] it was 2 µg/mL; in [12], 2 µg/mL. In addition, in [3], the CLint scaled at 1 µM worked out at 17.8 mL/min/kg. In addition, in [4], the half-life at 1 µM was determined as 35.1 min. In addition, the IC50 in [6] was determined as 186 µM. Besides, in series [13], the Activity index was determined as 0.22. Also, the selectivity ratio in series [14] was more than 500.

On to `Cc1ccc(Nc2nc(-c3cc(C(=O)N4CCCCC4)no3)cs2)cc1`, for which the MIC90 in [1] is 16 to 32 µg/mL. Take `COc1ccc(-c2csc(Nc3ccc(C)cc3)n2)cc1`: in series [1], the MIC90 was 3.8 µg/mL. Still for that read-out and setting: then `COc1ccc(-c2cc(-c3csc(Nc4ccc(C)cc4)n3)on2)cc1`, with 4 to 8 µg/mL; and `Cc1ccc(Nc2nc(-c3cc(C(=O)O)nn3C)cs2)cc1`, with more than 64 µg/mL; and `CCN(CC)C(=O)c1cc(-c2csc(Nc3cc(Cl)cc(Cl)c3)n2)n(C)n1`, with more than 64 µg/mL. In series [1], `CCN(CC)C(=O)c1cc(-c2csc(Nc3ccc(C)cc3)n2)n(C)n1` registered an MIC90 of more than 64 µg/mL. Regarding `CNC(=O)c1cc(-c2csc(Nc3ccc(C)cc3)n2)on1`, in series [1], the MIC90 was more than 64 µg/mL. Regarding `Cc1ccc(Nc2nc(-c3nc(N)sc3C)cs2)cc1`, in [1], the MIC90 was 16 to 32 µg/mL. As for `Cc1ccc(Nc2nc(-c3cc(C(=O)NC45CC6CC(CC(C6)C4)C5)no3)cs2)cc1`, in series [1], the MIC90 was more than 64 µg/mL. For `CCOC(=O)c1cc(-c2csc(Nc3ccc(C)cc3)n2)n(C)n1`, the MIC90 in series [1] is 16 to 32 µg/mL. On the same count and under the same terms, the same measure for `CCOC(=O)c1cc(-c2csc(Nc3cc(Cl)cc(Cl)c3)n2)n(C)n1`: more than 64 µg/mL.

`CCOC(=O)c1cc(-c2csc(Nc3cc(Cl)cc(Cl)c3)n2)on1`: in series [1], the MIC90 lay within 4 to 8 µg/mL. Further, in series [3], the CLint scaled at 1 µM stood at 189 mL/min/kg. For the same compound, the half-life at 1 µM in [4] stood at 3.3 min.

Consider `O=C(O)c1cc(-c2csc(Nc3cc(Cl)cc(Cl)c3)n2)on1`, for which the MIC90 in series [1] is more than 64 µg/mL.

In series [1], `NNC(=O)c1ccncc1` [ISONIAZID] gave an MIC90 of 0.22 to 0.44 µM. Same read-out and setting: the same measure for `c1cc(Nc2nc(-c3ccncc3)cs2)ccn1`: more than 64 µg/mL; for `Cc1ccc(Nc2nc(-c3nc(Nc4ccc(C)cc4)sc3C)cs2)cc1`: 4 to 8 µg/mL; for `Cc1sc(Nc2cc(Cl)cc(Cl)c2)nc1-c1csc(Nc2cc(Cl)cc(Cl)c2)n1`: more than 64 µg/mL. Compound `Cc1sc(N)nc1-c1csc(Nc2cc(Cl)cc(Cl)c2)n1` registered an MIC90 in [1] of 8 to 16 µg/mL.

Consider `Cc1ccc(Nc2nc(-c3cc(C(N)=O)no3)cs2)cc1`, for which the MIC90 in series [1] is more than 64 µg/mL. On the same count and under the same terms, the same measure for `CC(=O)c1nc(Nc2cc(Cl)cc(Cl)c2)sc1C`: more than 64 µg/mL.

With `O=C(Nc1ccccc1)c1cc(-c2csc(Nc3cc(Cl)cc(Cl)c3)n2)on1`, the selectivity ratio in series [14] is more than 500. For the compound `Cc1ccc(Nc2nc(-c3cc(C(=O)Nc4ccccn4)no3)cs2)cc1`, the MIC90 in [2] is 100 µg/mL (≈ 265 µM); in series [1], 0.16 to 0.32 µM; in series [5], 1 µg/mL (≈ 2.65 µM); in series [7], 100 µg/mL (≈ 265 µM); in series [8] it was 100 µg/mL (≈ 265 µM); in series [9] it was 100 µg/mL (≈ 265 µM). The MIC90 in [10] turned out to be 100 µg/mL (≈ 265 µM); in series [11] it was 2 µg/mL; in series [12] it was 1 µg/mL. Also, in [3], the CLint scaled at 1 µM was found to be 38.8 mL/min/kg. This compound came in with a half-life at 1 µM in series [4] of 16.1 min. The IC50 in [6] turned out to be 140 µM. In [13], the Activity index worked out at 0.17.

`CCOC(=O)c1cc(-c2csc(Nc3ccc(C)cc3)n2)on1` displayed an MIC90 in [1] of 1.5 to 3 µM. For the same compound, the CLint scaled at 1 µM in [3] is more than 400 mL/min/kg. This compound also returned a half-life at 1 µM in [4] of less than 1 min. Regarding `Cc1ccc(Nc2nc(-c3cc(-c4nccs4)no3)cs2)cc1`, the MIC90 in series [1] was more than 64 µg/mL. The same measure, in the same setting: then `Clc1cc(Cl)cc(Nc2nc(-c3c[nH]nn3)cs2)c1`, with more than 64 µg/mL; and `COc1ccc(-c2cc(-c3csc(Nc4cc(Cl)cc(Cl)c4)n3)on2)cc1`, with more than 64 µg/mL. Consider `Cc1ccc(Nc2nc(-c3cc(C(=O)O)no3)cs2)cc1`, for which the MIC90 in series [1] was more than 64 µg/mL. Moreover, the CLint scaled at 1 µM in [3] is 43.7 mL/min/kg. Further, the half-life at 1 µM in series [4] amounted to 14.3 min. With `O=C(NC12CC3CC(CC(C3)C1)C2)c1cc(-c2csc(Nc3cc(Cl)cc(Cl)c3)n2)on1`, the MIC90 in series [1] is more than 64 µg/mL. On the same count and under the same terms, the same measure for `Cc1ccc(Nc2nc(-c3ccncc3)cs2)cc1`: more than 64 µg/mL.

For the origin of these results see ChEMBL document CHEMBL4038332, “Substituted N-Phenyl-5-(2-(phenylamino)thiazol-4-yl)isoxazole-3-carboxamides Are Valuable Antitubercular Candidates that Evade Innate Efflux Machinery” (J Med Chem, 2017).
